CRFR2-BP ag: agonists of CRF-BP/CRF-R2 complex, primary screen, cell-based, HEK293, calcium dye fluorescence, uHTS. calcium dye fluorescence (FLIPR); percent of saturating CRF peptide response. 350,000 compounds, 0.46% hits. activation, % at 13.2 µM;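 active means activation of at least 50%, plus an integration ratio under a set limit after plate pattern correction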
DDE Tn6 FP inh: inhibitors of Tn6 peptide binding to fibrin DD(E), primary screen, biochemical, fluorescence polarization, human fibrin, Tn6 probe; Fibrin DD(E) TRITC-Tn6 fluorescence polarization displacement; inhibition, % at 8.3 µM; 370,000 compounds, 0.21% hits; AID 720509, 2013;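 active means inhibition above a per-campaign cutoff: mean of compounds within control limits plus 3 SD, cut at about 15% in these data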
CRFR2-BP antag: antagonists of CRF-BP/CRF-R2 complex, primary screen, cell-based, HEK293, calcium dye fluorescence, uHTS; inhibition, % at 11.8 µM; CRF-induced calcium fluorescence; 350,000 compounds, 0.59% hits;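 active means inhibition of the ligand-induced calcium signal above about 50% at the single tested concentration, limit read from the data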
proKLK7 act: proKLK7 zymogen activators, primary screen, biochemical, fluorescence intensity. activation, % at 7 µM. 370,000 compounds, 0.9% hits. Kallikrein-7 (Homo sapiens), P49862. purified proKLK7, EDANS-DABCYL substrate fluorescence; 100% is mature enzyme control, 0% vehicle. AID 652039, 2013;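 active means activation above the mean of all tested compounds plus 3 SD, computed per campaign excluding outliers beyond control limits, cut at about 13% in these data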
Tn7 DDE FP: inhibitors of Tn7 peptide binding to fibrin DD(E), primary screen, biochemical, fluorescence polarization, human fibrin, Tn7 probe. inhibition, % at 8.3 µM. FP displacement of FITC-Tn7 peptide from fibrin DD(E); 0% = median of compound wells per plate. 370,000 compounds, 0.13% hits. Fibrinogen beta chain (Homo sapiens), P02675;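 active means inhibition above the mean of compounds falling within the control limits plus 3 SD of them, cut at about 14% in these data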
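System: human fibrin DD(E); quantity: Fibrin-DD(E) at 2 µM final; also added: fluorescent Tn7 probe at 0.1 µM; compound dosing: single nominal test concentration of 8.3 µM per compound; schedule: 10 min preincubation, 3 h with tracer, room temperature; detection: fluorescence polarization of the labelled Tn7 tracer; repeats: one replicate per compound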
CendR NRP1 mod: modulators of CendR peptide binding to NRP-1, primary screen, biochemical, fluorescence polarization, uHTS. FAM-RPARPAR peptide binding to NRP-1. inhibition, % at 25 µM. 360,000 compounds, 0.85% hits;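 active means inhibition or corrected inhibition above about 18%, plus a signal ratio from 0.5 to 1.5, limit read from the data, passing the limit was not always enough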
proKLK7 act conf: proKLK7 zymogen activators, confirmation, biochemical, fluorescence intensity, triplicate. shares compounds with proKLK7 act. purified proKLK7, EDANS-DABCYL substrate fluorescence; scaled: vehicle 0, mature enzyme 100. activation, % at 7 µM. 3,200 compounds, 68% hits;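 active means activation, as change over the incubation, above the mean of all tested compounds plus 3 SD, cut at about 13% in these data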
EDANS interfere: EDANS-DABCYL substrate optical interference, artefact control for kallikrein-7 zymogen activator project, biochemical, fluorescence intensity, high throughput; 3,200 compounds, 80% hits; shares compounds with proKLK7 act; no enzyme, 4 h; solvent 0%, active enzyme control 100%; AID 686952, 2013; activation, % at 7 µM;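 active means activation above the all-compound mean plus 3 SD, ignoring values outside control-based bounds, cut at about 4.8% in these data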;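 further: value is the 4 h activation minus the activation read at time zero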
EDANS interf: counter-screen for kallikrein-7 activators: EDANS-DABCYL interference, dose response; shares compounds with proKLK7 act; EDANS-DABCYL peptide fluorescence interference, no enzyme; EC50, µM; 250 compounds, 20% hits; AID 720493;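 active means compounds that raise the fluorescence signal in this interference counterscreen, with EC50 at or below 10 µM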;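 further: intact quenched peptide substrate alone read at 355 nm excitation and 520 nm emission; signal is fluorescence gain from T0 to T4 after four hours at room temperature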
Of the large screens only hits and unclear results are named; the others gave an inactive call (follow-up assays come after a bar, where shown). The list is not random: actives were taken first. Their share in the collection is about 2.9%.

Cc1cccc(-n2c3nc(=O)[nH]c(=O)c-3cc3c(C)nn(-c4ccccc4)c32)c1C	proKLK7 act 13.6 | proKLK7 act conf 46.0 | EDANS interfere 58.0
N#CCC[C@H]1CC[C@]2(CCCN(C(=O)c3ccccc3)C2)O1	none (no result: CRFR2-BP ag, CRFR2-BP antag, CendR NRP1 mod)
CCC(C)Nc1cc(C)c(C#N)c2nc3ccccc3n12 (stereo not drawn)	proKLK7 act 26 | proKLK7 act conf inactive | EDANS interfere inactive
COc1ccc(Br)cc1CNC(=O)c1ccc2c(c1)N(C)CCS2	none
CN1C(=O)C[C@@](C#N)(C(=O)NCCc2ccccc2)[C@H]1c1ccccc1	none (no result: CRFR2-BP ag, CRFR2-BP antag, CendR NRP1 mod)
COC(=O)C1=CNC=C(C(=O)OC)C1c1ccc(C(=O)OC)cc1	proKLK7 act 13 | proKLK7 act conf 19 | EDANS interfere 14 | EDANS interf inactive
C[N+](C)(CC#Cc1ccccc1)CC(=O)c1ccc(Cl)cc1	none
COC(=O)C1Cc2c([nH]c3ccccc23)CN1 (stereo not drawn)	proKLK7 act 18.6 | proKLK7 act conf inactive | EDANS interfere 8.9
CC(C)C[C@H]1COc2cc(Br)ccc2S(=O)(=O)N1Cc1cn(Cc2ccc(C(F)(F)F)cc2)nn1	none (no result: CRFR2-BP ag, CRFR2-BP antag, CendR NRP1 mod)
CC(=O)Oc1cc2oc(=O)cc(C)c2cc1Cl	proKLK7 act 82 | proKLK7 act conf 368 | EDANS interfere 377
O=C1CCC(=O)N1c1nc2nc(-c3ccccc3)cc(-c3ccccc3)n2n1	proKLK7 act 30.6 | proKLK7 act conf 40.3 | EDANS interfere 43.9
Cc1cc(=O)[nH]c2c1c(C)nn2-c1ccccc1	none
COC(=O)[C@]12C[C@H](CC(=O)N3CCOCC3)C(=O)N(Cc3ccco3)C1=C[C@H](C(C)(C)C)O[C@@H]2C	none (no result: CRFR2-BP ag, CRFR2-BP antag, CendR NRP1 mod)
Cc1nnc(C)n1/N=C/c1ccccc1	none
O=C(COC(=O)c1ccccc1SCC(=O)NC1CCS(=O)(=O)C1)NC1CCS(=O)(=O)C1 (stereo not drawn)	proKLK7 act 14.1 | proKLK7 act conf 19.0 | EDANS interfere 19.0
O=[N+]([O-])c1cccc(S(=O)(=O)N2CCN(S(=O)(=O)N3CCOCC3)CC2)c1	none
Cc1ccc(S(=O)(=O)NC(C(=O)Oc2cc3oc(=O)cc(C)c3cc2Cl)C(C)C)cc1 (stereo not drawn)	proKLK7 act 104 | proKLK7 act conf 173 | EDANS interfere 102
CCc1ccc(-c2cn3nc(C)c(C)nc3n2)cc1	proKLK7 act 49 | proKLK7 act conf 73 | EDANS interfere 72
Cc1cccc(C)c1NC(=O)C1CCCN1S(=O)(=O)c1cccc2cccnc12 (stereo not drawn)	none (no result: CRFR2-BP ag, CRFR2-BP antag, CendR NRP1 mod)
O=C(Nc1cccnc1)c1ccc(CSc2ccccc2)cc1	none
COc1cc(Nc2nc(-c3ccccc3)c3cc(C)ccc3n2)cc(OC)c1OC	none
CCOC(=O)N1CCC(NC(=O)c2ccc3c(c2)N(CC)CCS3)CC1	proKLK7 act 27.1 | proKLK7 act conf inactive | EDANS interfere 5.2
O=C1c2ccccc2C2Cc3nnccc3CN12 (stereo not drawn)	none (no result: CRFR2-BP ag, CRFR2-BP antag, CendR NRP1 mod)
CCOC(=O)[C@]12CCCC=C1N(Cc1ccc(OC)cc1)C(=O)[C@@H]2CC(=O)NCCCN1CCCC1=O	none (no result: CRFR2-BP ag, CRFR2-BP antag, CendR NRP1 mod)
Cc1ccccc1NC(=O)CSc1nc(N)c(C#N)c(-c2cccs2)c1C#N	none
COc1ccccc1N1C(=O)C2C(C(=O)c3ccccc3)=NN(c3ccccc3)C2C1=O (stereo not drawn)	none
Cc1ccc2c(c1)C(CS(=O)(=O)NCC(C)C)NC2 (stereo not drawn)	none (no result: CRFR2-BP ag, CRFR2-BP antag, CendR NRP1 mod)
CC(=O)Oc1c(-c2ccco2)oc2ccccc2c1=O	proKLK7 act 14 | proKLK7 act conf 21 | EDANS interfere 19
O=C1CCCC2=C1C(c1ccc(O)cc1)c1c(ccc3ccccc13)N2 (stereo not drawn)	proKLK7 act 20 | proKLK7 act conf inactive | EDANS interfere inactive
COc1cc2c(cc1OC)CN(C(=O)NS(=O)(=O)c1ccc(C)cc1)CC2	proKLK7 act 20 | proKLK7 act conf inactive | EDANS interfere inactive
CCOC(CCNC(=O)c1cc(-c2cccs2)nc2ccccc12)OCC	proKLK7 act 32.2 | proKLK7 act conf inactive | EDANS interfere 9.8
O=C(Nc1cccc(C(F)(F)F)c1)OCCCN1CCC2(CCC(c3ccccc3)CC2)C1=O (stereo not drawn)	none (no result: CRFR2-BP ag, CRFR2-BP antag, CendR NRP1 mod)
CCOP(=O)(OCC)c1nc(-c2cccc3ccccc23)oc1N1CCOCC1	proKLK7 act 63.1 | proKLK7 act conf 63.2 | EDANS interfere 58.1
CCOc1ccc(-n2c(SCC(=O)Nc3ccc(S(=O)(=O)Nc4nccs4)cc3)nnc2-c2ccc(C(C)(C)C)cc2)cc1	none (no result: CRFR2-BP ag, CRFR2-BP antag, CendR NRP1 mod)
Cc1ccc(OCc2nnc(SCC(=O)c3ccc4ccccc4c3)n2-c2ccc(Cl)cc2)cc1	none (no result: CRFR2-BP ag, CRFR2-BP antag, CendR NRP1 mod)
Cc1nc2nc(-c3ccc(F)cc3)cn2nc1C	proKLK7 act 67 | proKLK7 act conf 69 | EDANS interfere 59
O=c1ccc(-c2ccccc2)nn1Cc1ccccc1	none
COc1ccc(Oc2c(C)oc3c(CN(C)C)c(O)ccc3c2=O)cc1	proKLK7 act 14 | proKLK7 act conf 32 | EDANS interfere 31
Cc1ccc(C2C=C(c3ccc4c(c3)OCO4)Nc3ncnn32)cc1 (stereo not drawn)	proKLK7 act 15 | proKLK7 act conf inactive | EDANS interfere 9.2
CC(=O)Oc1cc2oc(=O)c3c(c2cc1Cl)CCC3	proKLK7 act 74 | proKLK7 act conf 340 | EDANS interfere 403
c1ccc(Nc2c(-c3ccco3)nc3ccccn23)cc1	proKLK7 act 16 | proKLK7 act conf 68 | EDANS interfere 72
C=CCN(C)CC#Cc1ccccc1C	none (no result: CRFR2-BP ag, CRFR2-BP antag, CendR NRP1 mod)
Cc1nn(-c2ccccn2)c2nc(-c3cccs3)cc(C(=O)N3CCOCC3)c12	proKLK7 act 23 | proKLK7 act conf 32 | EDANS interfere 26 | EDANS interf inactive
